High-throughput results from PubChem.
Compounds with a hit are over-represented: about 1.8% of the library has one in this group of screens.
ARNT-TACC3 inh: disruptors of ARNT/TACC3 protein interaction, primary screen, biochemical, AlphaScreen, single concentration. Transforming acidic coiled-coil-containing protein 3 (Homo sapiens), Q9Y6A5. AlphaScreen His-ARNT PAS-B/GST-TACC3 binding, luminescence; TACC3 fragment carries E629A point mutation. inhibition, % at 9.99 µM. hit rate 0.66% among 390,000. AID 623870, 2012;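 active means mean inhibition of replicates at least 50% and at least half of replicates each reaching 50%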;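 further: 0% = complete ARNT plus TACC3 wells and 100% = ARNT alone without TACC3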
SIAE inh: human SIAE inhibitors, primary screen, biochemical, fluorescence polarization, FP-Rh probe, 1536-well HTS. Sialate O-acetylesterase (Homo sapiens), Q9HAT2. SIAE FP-Rh probe binding. inhibition, % at 9.66 µM. hit rate 0.69% among 370,000. AID 1053197, 2014;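 active means inhibition above a cutoff: mean of compounds within the control limits plus 3 SD of those, cut at about 17% in these data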;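 further: 0% = plate median of compound wells and 100% = probe without SIAE protein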
Target sequence (Q9HAT2 whole entry, looked up): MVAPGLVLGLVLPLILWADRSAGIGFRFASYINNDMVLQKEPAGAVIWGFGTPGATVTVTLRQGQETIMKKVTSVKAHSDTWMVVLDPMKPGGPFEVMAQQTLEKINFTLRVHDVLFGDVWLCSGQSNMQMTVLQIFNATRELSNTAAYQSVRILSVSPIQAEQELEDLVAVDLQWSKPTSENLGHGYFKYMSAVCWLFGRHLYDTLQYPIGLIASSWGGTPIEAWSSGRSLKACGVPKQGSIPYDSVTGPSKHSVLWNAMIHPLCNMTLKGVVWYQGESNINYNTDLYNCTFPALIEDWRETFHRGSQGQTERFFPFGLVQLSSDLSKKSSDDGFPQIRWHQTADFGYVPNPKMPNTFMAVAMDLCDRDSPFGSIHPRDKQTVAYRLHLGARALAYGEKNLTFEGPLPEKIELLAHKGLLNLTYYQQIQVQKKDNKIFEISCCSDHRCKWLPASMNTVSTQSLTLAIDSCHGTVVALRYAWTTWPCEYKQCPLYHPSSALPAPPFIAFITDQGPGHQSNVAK
mABHD4 FP: ABHD4 inhibitors, primary screen, biochemical, fluorescence polarization, mouse | (Lyso)-N-acylphosphatidylethanolamine lipase (Mus musculus), Q8VD66 | AID 720543, 2013 | inhibition, % at 8.92 µM | purified mABHD4, FP-Rh probe fluorescence polarization | hit rate 0.54% among 370,000;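 active means inhibition exceeding the mean over every tested compound plus 3 SD, cut at about 30% in these data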;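 further: 0% = plate median of compound wells and 100% = S159A mutant with DMSO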
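Assay system: mABHD4 protein; medium: HEPES pH 7.0, NaCl, Pluronic buffer; dosing: 8.92 µM, single dose; schedule: 45 min + 60 min at 25 °C; signal: FP readout, ex 525 nm / em 598 nm; read-out: normalized percent inhibition of probe labeling; repeats: single replicate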
TCR CD3 inh: inhibitors of human TCR-CD3 interaction, primary screen, biochemical, fluorescence, TAMRA-labeled TCR probe; T-cell receptor (TCR); inhibition, % at 9.4 µM; hit rate 0.37% among 360,000; AID 651800, 2012;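 further: recombinant mutant TCR 2C K166C tagged with TAMRA read by polarization; 0% = receptor in buffer alone and 100% = receptor with positive control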
HTRA1 inh: HTRA1 serine protease inhibitors, primary screen, biochemical, fluorescence polarization, HTS. inhibition, % at 5.96 µM. hit rate 0.5% among 340,000. AID 504803, 2011. Q92743. recombinant HTRA1, FP-rhodamine activity-based probe; in the data active means inhibition above about 36%;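 further: 0% = enzyme with DMSO and 100% = wells lacking enzyme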
HTRA1 conf: HTRA1 protease inhibitors, retest, confirmation, biochemical, fluorescence polarization; hit rate 66% among 1,600; recombinant HTRA1, FP-rhodamine activity-based probe; inhibition, % at 5.96 µM; shares compounds with HTRA1 inh;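 active means mean inhibition over three repeats above a set limit taken from the earlier primary screen, cut at about 37% in these data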;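 further: 0% = HTRA1 with DMSO and 100% = wells lacking HTRA1; inhibitors block probe binding so polarization drops and inhibition rises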
ARNT Alpha ctr: AlphaScreen signal interference compounds, dose response, artefact control for ARNT-TACC3 interaction inhibitor project, biochemical, luminescence, cherry-pick; shares compounds with ARNT-TACC3 inh; His-ARNT PASB-GST AlphaScreen artifact counter-screen; AC50, µM (top dose mostly 68 µM), without a hit: top-dose activity change, negative = signal decrease; hit rate 50% among 1,200;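 active means every separate test run was called active for a drop in luminescence, with AC50 within twice the top valid dose, actives reach about 71 µM in these data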
BSA TAMRA ctr: compounds interfering with TAMRA-BSA probe, counter-screen for TCR-CD3 interaction inhibitor project, biochemical, fluorescence, TAMRA-labeled BSA. shares compounds with TCR CD3 inh. TAMRA-labeled BSA probe fluorescence counterscreen. inhibition, % at 9.4 µM. hit rate 10% among 1,200. AID 652035, 2013; in the data active means inhibition above about 23%;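 further: 0% = buffer low control and 100% = reference high control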
TCR-CD3 conf: TCR-CD3 interaction inhibitors, retest, confirmation, biochemical, fluorescence, TAMRA-labeled TCR probe | shares compounds with TCR CD3 inh | TAMRA-labeled TCR probe fluorescence binding assay | inhibition, % at 9.4 µM | hit rate 48% among 1,200 | AID 652036, 2013
ABHD4 confirm: ABHD4 inhibitors, retest, confirmation, biochemical, fluorescence polarization, mouse | shares compounds with mABHD4 FP | purified mABHD4, FP-Rh probe fluorescence polarization | inhibition, % at 8.92 µM | hit rate 55% among 1,800 | AID 720658, 2013;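 active means mean inhibition across replicates above the hit cutoff set in the primary screen, cut at about 30% in these data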;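 further: 0% = wild-type ABHD4 with DMSO and 100% = catalytically dead S159A mutant with DMSO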
SIAE inh conf: human SIAE inhibitors, retest, confirmation, biochemical, fluorescence polarization, FP-Rh probe, triplicate. shares compounds with SIAE inh. SIAE FP-Rh activity-based probe. inhibition, % at 9.66 µM. hit rate 13% among 2,300. AID 1117263, 2014;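 active means mean inhibition of the replicates above the hit cutoff set in the primary screen, cut at about 17% in these data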;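 further: 0% = SIAE with DMSO and probe and 100% = probe without SIAE; inhibitors lower polarization as more probe stays unbound to SIAE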
Active calls of the source: *; . = not tested or not shown; + = active, no number. Unless noted, no stated cut-off is given here; in the data, active means inhibition above about 19%; inactive means the rest.

SMILES	ARNT-TACC3 inh	SIAE inh	mABHD4 FP	TCR CD3 inh	HTRA1 inh	HTRA1 conf	ABHD4 confirm	others
CC(=O)NC(c1ccc(Cl)cc1Cl)c1ccc2cccnc2c1O (stereo unspecified)	66*	20*	16	-10	73*	67*	.	ARNT Alpha ctr=22µM*;SIAE inh conf=16
CCCNC(=O)Nc1ccc2c(c1)C(=O)N(C)[C@@H]1CC[C@@H](CC(=O)OC)O[C@H]1CO2	1	.	.	.	.	.	.
COc1ccc2nc(-c3ccco3)c(-c3ccco3)nc2c1	22	23*	57*	31*	52*	33	29	BSA TAMRA ctr=-9;TCR-CD3 conf=31*;SIAE inh conf=4
C[C@H]1CN([C@@H](C)CO)C(=O)Cc2cc(NC(=O)Nc3ccc(C(F)(F)F)cc3)ccc2O[C@@H]1CN(C)C(=O)Nc1cccc2ccccc12	-5	.	.	.	.	.	.
Cc1cc(O)c(N=Cc2cc3c(cc2[N+](=O)[O-])OCO3)cc1C	0	8	45*	-7	52*	6	21
O=C(O)/C=C\C(=O)Nc1ccc(N2CCN(c3ccc(Cl)c(Cl)c3)CC2)cc1	2	27*	39*	30*	57*	5	22	BSA TAMRA ctr=-3;TCR-CD3 conf=0;SIAE inh conf=3
CC=Cc1ccc2n(c1=O)C[C@H]1[C@H](CO)[C@@H](C(=O)NCC3CCCCC3)[C@@H]2N1C(C)=O (mixture of isomers)	-5	.	.	.	.	.	.
O=C(O)CSc1cc(NS(=O)(=O)c2ccc(Br)cc2)c2ccccc2c1O	97*	13	49*	-5	46*	18	49*
Cc1ccc(N=Cc2cccc(O)c2O)c(C)c1	-15	20*	49*	10	84*	43*	30*	SIAE inh conf=8
C[C@@H]1CN([C@H](C)CO)C(=O)c2cc(-c3ccc(F)cc3)cnc2O[C@H]1CN(C)Cc1cncnc1	-4	.	.	.	.	.	.
Cc1ccc(S(=O)(=O)NCc2ccc3c(c2)cc(C)n3C)cc1	3	28*	60*	42*	40*	11	1	BSA TAMRA ctr=6;TCR-CD3 conf=6;SIAE inh conf=3
N#C/C(=C\c1ccc(O)c(O)c1)C(=O)Nc1cccc2ncccc12	14	29*	28	72*	52*	39*	.	BSA TAMRA ctr=-21;TCR-CD3 conf=60*;SIAE inh conf=0
CCNC(=O)[C@@H]1[C@@H](CO)[C@@H]2Cn3c(ccc(C4=CCCC4)c3=O)[C@@H]2N1CC1CC1	6	.	.	.	.	.	.
COC(=O)c1ccccc1-c1c2ccc(=N)cc-2oc2cc(N)ccc12	10	+	+	+	136*	142*	183*	BSA TAMRA ctr=+;TCR-CD3 conf=+;SIAE inh conf=+
CCCCCCCCCCCCCCCCn1cc[n+](C)c1	2	-1	44*	-4	66*	81*	51*
CC(C(=O)N1CCCCC1)N1C(=O)c2ccccc2C1=O (stereo unspecified)	-2	3	2	-1	2	.	.
CC(=O)NC(c1ccc2ccccc2c1)c1ccc2cccnc2c1O (stereo unspecified)	62*	27*	22	0	52*	68*	.	ARNT Alpha ctr=15µM*;SIAE inh conf=27*
CC(C)NC(=O)Nc1ccc2c(c1)C(=O)N([C@@H](C)CO)C[C@H](C)[C@@H](CN(C)C(=O)c1ccccc1)OCCCC[C@@H](C)O2	1	.	.	.	.	.	.
C[C@@H](O)C#Cc1cnc2c(c1)C(=O)N([C@@H](C)CO)C[C@H](C)[C@@H](CN(C)Cc1cccc(C(=O)O)c1)O2	-10	.	.	.	.	.	.
COc1ccc(CN(C)C[C@H]2Oc3ccc(NS(=O)(=O)c4ccc(F)cc4)cc3C(=O)N([C@H](C)CO)C[C@H]2C)cc1	-1	.	.	.	.	.	.
CC(C)C(=O)NC(c1cccc([N+](=O)[O-])c1)c1ccc2cccnc2c1O (stereo unspecified)	63*	22*	11	0	44*	46*	.	ARNT Alpha ctr=17µM*;SIAE inh conf=11
CCOc1ccccc1Nc1cc2n(c(=O)n1)CCc1cc(OC)c(OC)cc1-2	18	-14	-10	1	-1	.	.
C=CCN1C(=O)/C(=C2/Sc3ccccc3N2CC)SC1=S	7	-2	2	1	-6	.	.
C[C@H](CO)N1C[C@H](C)[C@H](CN(C)S(=O)(=O)c2cn(C)cn2)OCCCC[C@H](C)Oc2ccc(NS(=O)(=O)c3ccccc3)cc2C1=O	-9	.	.	.	.	.	.
COc1ccc(NC(=O)N(C)C[C@H]2Oc3ccc(NC(=O)Cc4cn(C)c5ccccc45)cc3C(=O)N([C@H](C)CO)C[C@H]2C)cc1	5	.	.	.	.	.	.
SMILES	ARNT-TACC3 inh	SIAE inh	mABHD4 FP	TCR CD3 inh	HTRA1 inh	HTRA1 conf	ABHD4 confirm	others
O=C(C[C@@H]1CC[C@H](NC(=O)C2CC2)[C@H](CO)O1)NCC1CC1	-2	.	.	.	.	.	.
O=C(NNC(=O)c1cc2ccccc2oc1=O)c1ccccc1[N+](=O)[O-]	-1	-1	-13	1	2	.	.
C=C1c2cccc(O)c2C(=O)C2C(=O)[C@]3(O)C(=O)C(C(N)=O)C(=O)[C@@H](N(C)C)[C@@H]3[C@@H](O)[C@H]12 (stereo partly specified)	54*	47*	85*	28*	46*	38*	17	ARNT Alpha ctr=-19%;BSA TAMRA ctr=-4;TCR-CD3 conf=14
CC1OC(Nc2cccc3ccccc23)C(O)C(O)C1O (stereo unspecified)	30	1	36*	-3	43*	12	1
Cn1c(=Nc2ccccc2)sc2ccccc21	9	-1	-3	5	-6	.	.
CCOc1cc(/C=N/Nc2ccc(S(=O)(=O)Nc3ccccc3C(=O)O)cc2[N+](=O)[O-])cc(Cl)c1O	.	32*	73*	2	75*	68*	86*	SIAE inh conf=16
COc1cc2[nH]c(=S)nc(NCCc3ccc(C)cc3)c2cc1OC	32	5	1	-6	-6	.	.
O=C(N/N=C/c1ccc(O)c(O)c1)c1ccc(CSc2cccc3cccnc23)cc1	23	42*	23	16	57*	85*	.	SIAE inh conf=16
CCN1/C(=C/C=C/c2oc3ccc(-c4ccccc4)cc3[n+]2CC)Oc2ccc(-c3ccccc3)cc21	-26	68*	72*	105*	114*	108*	89*	BSA TAMRA ctr=152*;TCR-CD3 conf=58*;SIAE inh conf=12
